Laboratory results reported in ChEMBL document CHEMBL1121744, “Synthesis and antihypertensive activity of a series of 8-substituted 1-oxa-3,8-diazaspiro[4.5]decan-2-ones” (J Med Chem, 1981).
Values joined by “and” are separate entries in the source; they are usually repeats but may differ in a detail not shown here. Equal values may be shown once.

What was measured:
[1] = system: Rattus norvegicus; assay: Antihypertensive activity as percentage fall in systolic blood pressure in spontaneously hypertensive rats after a period of 3 h for a dose of 50 mg/kg; type: functional, organism-based; set-up: dose 50 mg/kg; conditions: Artery
How it was run: (§1)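 Male Okamoto-Aoki SHR, trained, in groups of four matched for mean systolic pressure; one group per run received water vehicle. Oral dosing in water (0.1 mL per 10 g) on two consecutive mornings. After the day-2 dose, rats were restrained at 30.0 ± 1.0 °C. Systolic pressure was read by tail cuff (inflated to 300 mmHg, first pulse) at 1–4 h. % fall is versus the untreated control group, by 1-tail t test (p ≤ 0.05).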

[2] = system: Rattus norvegicus; assay: Antihypertensive activity as percentage fall in systolic blood pressure in spontaneously hypertensive rats after a period of 1 hr for a dose of 50 mg/kg; type: functional, Artery; how it was run: as §1
[3] = system: Rattus norvegicus; assay: Antihypertensive activity as percentage fall in systolic blood pressure in spontaneously hypertensive rats after a period of 4 hr for a dose of 50 mg/kg; type: functional, organism-based; set-up: dose 50 mg/kg; conditions: Artery; how it was run: as §1
[4] = system: Rattus norvegicus; assay: Antihypertensive activity as percentage fall in systolic blood pressure in spontaneously hypertensive rats after a period of 2 hr for a dose of 50 mg/kg; type: functional, organism-based; set-up: dose 50 mg/kg; conditions: Artery; how it was run: as §1
[5] = system: Rattus norvegicus; assay: Percentage fall in systolic blood pressure in spontaneously hypertensive rats after 3 h following 50 mg/kg p.o.; type: functional, Artery; conditions: route oral; how it was run: as §1
[6] = system: Rattus norvegicus; assay: Percentage fall in systolic blood pressure in spontaneously hypertensive rats after 2 hr following 50 mg/kg p.o.; type: functional, Artery; conditions: route oral; how it was run: as §1
[7] = (§2) Distribution coefficient between 1-Octanol and phosphate buffer at pH7.4; type: physicochemical; conditions: 1-octanol/phosphate buffer, pH 7.4
How it was run: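 Octanol/buffer distribution measured at pH 7.4 in phosphate with sodium chloride. Either HPLC (0.004 M) or shake flask.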

[8] = system: Rattus norvegicus; assay: Antihypertensive activity as percentage fall in systolic blood pressure in spontaneously hypertensive rats after a period of 1 hr for a dose of 50 mg/kg po; type: functional, organism-based; set-up: dose 50 mg/kg; conditions: Artery; how it was run: as §1
[9] = system: Rattus norvegicus; assay: The antihypertensive activity as percentage fall in systolic blood pressure in spontaneously hypertensive rats after a period of 1 hr for a dose of 50 mg/kg po
[10] = system: Rattus norvegicus; assay: The antihypertensive activity as percentage fall in systolic blood pressure in spontaneously hypertensive rats after a period of 3 hr for a dose of 50 mg/kg po
[11] = system: Rattus norvegicus; assay: The antihypertensive activity as percentage fall in systolic blood pressure in spontaneously hypertensive rats after a period of 4 hr for a dose of 50 mg/kg po
[12] = system: Rattus norvegicus; assay: The antihypertensive activity as percentage fall in systolic blood pressure in spontaneously hypertensive rats after a period of 2 hr for a dose of 50 mg/kg po
[13] = as §2; type: physicochemical; conditions: 1-octanol/phosphate buffer, pH 7.4; remark: listed apart in the source

Row | Structure (SMILES) | Decrease in blood pressure [1] | Decrease in blood pressure [2] [%] | Decrease in blood pressure [3] | Decrease in blood pressure [4] | logD [7] | Decrease in blood pressure [8] | further results
1 | CCN1CC2(CCN(CC(O)COc3ccccc3OC)CC2)OC1=O (stereo not given) | Not significant | 11 | Not significant | Not significant |  |  | 
2 | CCC1NC(=O)OC12CC[N+](C)(CCc1c[nH]c3ccccc13)CC2.[I-] (stereo not given) | Not significant | 20 | Not significant | Not significant |  |  | 
3 | COc1ccccc1OC[C@@H](O)CN1CCC2(CC1)CN(C)C(=O)O2 |  | 25 |  |  |  |  | Decrease in blood pressure [5]: 10%; Decrease in blood pressure ([6]; 50 mg/kg): 16% and 13%
4 | CCCC1NC(=O)OC12CCN(CCc1c[nH]c3ccccc13)CC2 (stereo not given) |  | 36 | Not significant |  | 2.31 |  | Decrease in blood pressure [5]: 16%; Decrease in blood pressure [6]: 12%
5 | CCCCC1NC(=O)OC12CCN(CCc1c[nH]c3ccccc13)CC2 (stereo not given) |  | 24 | Not significant |  |  |  | Decrease in blood pressure [5]: 15%; Decrease in blood pressure [6]: 14%
6 | COc1ccccc1OCC(O)CN1CCC2(CC1)CN(CCc1ccccc1)C(=O)O2 (stereo not given) | Not significant |  | Not significant | Not significant |  | Not significant | 
7 | O=C1OC2(CCN(CC(O)C3COc4ccccc4O3)CC2)CN1Cc1ccccc1 (stereo not given) | Not significant |  | Not significant | Not significant |  | Not significant | 
8 | O=C1OC2(CCN(CC(O)C3COc4ccccc4O3)CC2)CN1CCc1ccccc1 (stereo not given) | Not significant | 14 | Not significant | Not significant | 2.79 |  | 
9 | CC(C)C1NC(=O)OC12CCN(CCc1c[nH]c3ccccc13)CC2 (stereo not given) | Not significant | 26 | Not significant |  |  |  | Decrease in blood pressure [6]: 17%
10 | CCCC1CN(CCc2c[nH]c3ccccc23)CCC12CNC(=O)O2 (stereo not given) | Not significant | 21 | Not significant | Not significant | 2.42 |  | 
11 | O=C1NC(c2ccccc2)C2(CCN(CCc3c[nH]c4ccccc34)CC2)O1 (stereo not given) | Not significant |  | Not significant | Not significant | 2.61 | Not significant | 
12 | O=C1NC(Cc2ccccc2)C2(CCN(CC(O)C3COc4ccccc4O3)CC2)O1 (stereo not given) | Not significant |  | Not significant | Not significant | 2.41 | Not significant | 
13 | CCCN1CC2(CCN(CC(O)COc3ccccc3OC)CC2)OC1=O (stereo not given) | Not significant |  | Not significant | Not significant |  | Not significant | 
14 | CCC1NC(=O)OC12CCN(CC(O)C1COc3ccccc3O1)CC2 (stereo not given) |  |  |  |  |  |  | Decrease in blood pressure [9]: 47%; Decrease in blood pressure [10]: 32%; Decrease in blood pressure [11]: 40%; Decrease in blood pressure [12]: 43%
15 | O=C1NC(c2ccccc2)C2(CCN(CC(O)C3COc4ccccc4O3)CC2)O1 (stereo not given) | Not significant |  | Not significant | Not significant | 2.41 | Not significant | 
16 | COc1ccccc1OC[C@H](O)CN1CCC2(CC1)CN(C)C(=O)O2 | Not significant | 10 | Not significant |  |  |  | Decrease in blood pressure [6]: 5%

Row | Structure (SMILES) | Decrease in blood pressure [1] | Decrease in blood pressure [2] [%] | Decrease in blood pressure [3] | Decrease in blood pressure [4] | logD [7] | Decrease in blood pressure [8] | further results
17 | COc1ccccc1OCC(O)CN1CCC2(CC1)CN(Cc1ccccc1)C(=O)O2 (stereo not given) | Not significant |  | Not significant | Not significant |  | Not significant | logD [13]: 2.19
18 | CCC1CN(CCc2c[nH]c3ccccc23)CCC12CNC(=O)O2 (stereo not given) | Not significant | 16 | Not significant |  | 2.01 |  | Decrease in blood pressure [6]: 19%
19 | CCCN1CC2(CCN(CCc3c[nH]c4ccccc34)CC2)OC1=O | Not significant | 14 | Not significant | Not significant | 2.36 |  | 
20 | CCC1N(C)C(=O)OC12CCN(CCc1c[nH]c3ccccc13)CC2 (stereo not given) | Not significant |  | Not significant | Not significant | 2.14 | Not significant | 
21 | CC1NC(=O)OC12CCN(CCc1c[nH]c3ccccc13)CC2 (stereo not given) | Not significant | 18 | Not significant | Not significant | 1.43 |  | 
22 | COCCN1CC2(CCN(CCc3c[nH]c4ccccc34)CC2)OC1=O | Not significant | 21 | Not significant | Not significant |  |  | 
23 | CCCCN1CC2(CCN(CC(O)COc3ccccc3OC)CC2)OC1=O (stereo not given) | Not significant |  | Not significant | Not significant |  | Not significant | 
24 | O=C1OC2(CCN(CC(O)C3COc4ccccc4O3)CC2)CN1c1ccccc1 (stereo not given) | Not significant | 16 | Not significant | Not significant |  |  | 
25 | CCCCN1CC2(CCN(CC(O)C3COc4ccccc4O3)CC2)OC1=O (stereo not given) | Not significant |  | Not significant | Not significant |  | Not significant | 
26 | COc1ccccc1OCC(O)CN1CCC2(CC1)CNC(=O)O2 (stereo not given) | Not significant |  | Not significant | Not significant | 0.69 | Not significant | 
27 | CCCN1CC2(CCN(CC(O)C3COc4ccccc4O3)CC2)OC1=O (stereo not given) | Not significant |  | Not significant | Not significant |  | Not significant | 
28 | CCCCN1CC2(CCN(CCc3c[nH]c4ccccc34)CC2)OC1=O | Not significant |  | Not significant | Not significant |  | Not significant | 
29 | COc1ccccc1OCC(O)CN1CCC2(CC1)CN(C(C)C)C(=O)O2 (stereo not given) | Not significant |  | Not significant | Not significant |  | Not significant | 
30 | O=C1OC2(CCN(CCc3c[nH]c4ccccc34)CC2)CN1Cc1ccccc1 | Not significant |  | Not significant | Not significant | 2.91 | Not significant | 
31 | O=C1OC2(CCN(CCc3c[nH]c4ccccc34)CC2)CN1CCc1ccccc1 | Not significant |  | Not significant | Not significant | 2.95 | Not significant | 
32 | CC(C)CC1NC(=O)OC12CCN(CCc1c[nH]c3ccccc13)CC2 (stereo not given) |  | 27 | Not significant |  |  |  | Decrease in blood pressure [5]: 22%
